Data set [1] relates to HeLa. Description: Induction of autophagy in human HeLa cells assessed as increase in LC3-2 to LC3-1 ratio at 100 uM after 6 hrs by immunoblot analysis relative to control. The data set is classed as functional. The method, boiled down:
(§1)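 HeLa cells exposed 6 h to test agent (0.625–10 μM series) or chloroquine (1.25–100 μM series) vs DMSO; lysed in 1% Triton buffer (25 mM Tris pH 8.0, 150 mM NaCl, DTT, protease/phosphatase inhibitors), 14% SDS-PAGE, immunoblot with anti-LC3, anti-pH3(Ser10), β-actin loading. LC3-II/LC3-I band intensity ratio expressed relative to DMSO control.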

The subject of data set [2] is HeLa. The data set is described as follows: Induction of autophagy in human HeLa cells assessed as increase in LC3-2 to LC3-1 ratio at 1.25 uM after 6 hrs by immunoblot analysis relative to control. It is filed as functional. An outline of the steps:
as §1
On the technique in general: Immunoblotting shows a protein as a band on a membrane.

The subject of data set [3] is HeLa. Description: Induction of autophagy in human HeLa cells assessed as increase in LC3-2 to LC3-1 ratio at 10 uM after 6 hrs by immunoblot analysis relative to control. The data set is classed as functional. An outline of the steps: as §1
Data set [4] deals with HeLa. Description: Induction of autophagy in human HeLa cells assessed as increase in LC3-2 to LC3-1 ratio at 2.5 uM after 6 hrs by immunoblot analysis relative to control. The data set is classed as functional. The method, boiled down:
as §1

In data set [5] the test system is HeLa. The data set is described as follows: Induction of mitotic arrest in human HeLa cells assessed as formation of misaligned chromosomes at 15 to 25 uM after 6 hrs by DAPI staining-based immunofluorescence analysis. It is filed as functional, cell-based.
The test system of data set [6] is HeLa. The data set is described as follows: Induction of autophagy in human HeLa cells assessed as increase in LC3-2 to LC3-1 ratio at 50 uM after 6 hrs by immunoblot analysis relative to control. The data set is classed as functional. An outline of the steps: as §1
For data set [7], the system named is HeLa. Description: Induction of mitotic arrest in human HeLa cells assessed as formation of disorganized spindles at 15 to 25 uM after 6 hrs by DAPI staining-based immunofluorescence analysis. It is filed as functional, cell-based.
Data set [8] has as its system HeLa. The data set is described as follows: Inhibition of mitotic progression in human HeLa cells assessed as upregulation of phosphorylated histone H3 (Ser10) level up to 100 uM after 6 hrs by immunoblot analysis. The data set is classed as functional, cell-based. An outline of the steps:
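HeLa cells treated 6 h with 0.625–10 μM test agent or chloroquine (1.25–100 μM), or DMSO. Lysis in 1% Triton buffer (pH 8.0) with protease and phosphatase inhibitors, 14% SDS-PAGE, immunoblot for LC3, pH3 (Ser10) and β-actin. Band intensity ratios (LC3-II/LC3-I; pH3) expressed relative to DMSO control.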

The nature of data set [9]: Solubility of the compound in 10% NMP/50% PEG400/40% water at pH 3.5 by HPLC analysis. The data set is classed as physicochemical. An outline of the steps:
(§2)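 1 mg of HCl salt mixed with vehicle (0.5 mL total), target 1 mg/mL. Components added in order: organic solvent (DMSO, ethanol or NMP), then PEG400, then water, vortexing after each addition. Sonicated 15 min, left 3 h at room temperature, then centrifuged 5 min.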

Data set [10] is described as follows: Solubility of the compound in 10% EtOH/50% PEG400/40% water at pH 3.5 by HPLC analysis. The data set is classed as physicochemical. An outline of the steps:
as §2

The nature of data set [11]: AUC (0 to t) in Wistar rat at 10 mg/kg, po by LC-MS/MS analysis. The data set is classed as ADME, organism-based. Particulars: in vivo. The method, boiled down:
(§3)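 Male Wistar rats (n = 3), single oral dose of 10 mg/kg HCl salt given as 1 mg/ml solution in 10% DMSO, 50% PEG400, 40% water pH 5. Blood drawn from catheter over 0–24 h into heparin tubes. Plasma spun off, stored at -80 °C, quantified by LC-MS/MS. Parameters by non-compartmental analysis, mean (SD).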

Data set [12] can be described thus: Solubility of the compound in 60% PEG400/40% water at pH 7 by HPLC analysis. It is filed as physicochemical. An outline of the steps: as §2
A short description of data set [13]: Solubility of the compound in 10% DMSO/90% water at pH 7 by HPLC analysis. It is filed as physicochemical. An outline of the steps:
as §2

Data set [14] is described as follows: Solubility of the compound in 10% NMP/50% PEG400/40% water at pH 5 by HPLC analysis. It is filed as physicochemical. The method, boiled down:
as §2

Data set [15] in a line: Solubility of the compound in 10% DMSO/90% water at pH 5 by HPLC analysis. The data set is classed as physicochemical. An outline of the steps:
as §2

Data set [16] is described as follows: Solubility of the compound in 10% DMSO/90% water at pH 3.5 by HPLC analysis. The data set is classed as physicochemical. An outline of the steps:
as §2

Data set [17] is described as follows: AUC (0 to infinity) in Wistar rat at 10 mg/kg, po by LC-MS/MS analysis. Details: dose 10 mg/kg, time infinity, route oral. Particulars: in vivo. It is filed as ADME, organism-based. An outline of the steps:
as §3

A short description of data set [18]: AUC (0 to t) in Wistar rat at 2 mg/kg, iv by LC-MS/MS analysis. It is filed as ADME, organism-based. Particulars: in vivo. An outline of the steps: (§4)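 Male Wistar rats (n = 3), intravenous dose of 2 mg/kg HCl salt as 1 mg/ml solution in 10% DMSO, 50% PEG400, 40% water pH 5. Catheter blood sampling over 0–4 h into heparin. Plasma separated, stored at -80 °C, measured by LC-MS/MS. Non-compartmental estimation, mean (SD).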

The nature of data set [19]: MRT in Wistar rat at 2 mg/kg, iv by LC-MS/MS analysis. It is filed as ADME, organism-based. The settings on record: in vivo. An outline of the steps:
(§5)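 Male Wistar rats, n = 3 per route, dosed with HCl salt as 1 mg/mL solution in 10% DMSO/50% PEG400/40% water pH 5. Doses 2 mg/kg iv or 10 mg/kg po. Heparinised blood sampled via catheter (0–4 h iv, 0–24 h po), plasma analysed by LC-MS/MS. Parameters derived by non-compartmental analysis.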

Data set [20] can be described thus: Cmax in Wistar rat at 10 mg/kg, po by LC-MS/MS analysis. The data set is classed as ADME, organism-based. Details: dose 10 mg/kg, route oral. Particulars: in vivo. An outline of the steps: (§6)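 Male Wistar rats dosed orally at 10 mg/kg with HCl salt as solution in 10% DMSO, 50% PEG400, 40% water pH 5. Catheter blood over 0-24 h into heparin, plasma by LC-MS/MS. Non-compartmental PK; n = 3, mean (SD).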

Data set [21] can be described thus: Solubility of the compound in 10% EtOH/50% PEG400/40% water at pH 5 by HPLC analysis. The data set is classed as physicochemical. The method, boiled down: as §2
A short description of data set [22]: MRT in Wistar rat at 10 mg/kg, po by LC-MS/MS analysis. The data set is classed as ADME, organism-based. Particulars: in vivo. An outline of the steps: as §5
A short description of data set [23]: Terminal half life in Wistar rat at 2 mg/kg, iv by LC-MS/MS analysis. The data set is classed as ADME, organism-based. Particulars: in vivo, read-out: beta t1/2 (converted). The method, boiled down:
as §5

Data set [24] can be described thus: Solubility of the compound in 10% DMSO/50% PEG400/40% water at pH 5 by HPLC analysis. It is filed as physicochemical. An outline of the steps: as §2
The nature of data set [25]: Half life in Wistar rat at 10 mg/kg, po by LC-MS/MS analysis. It is filed as ADME, organism-based. The settings on record: in vivo. An outline of the steps:
as §6

Data set [26] in a line: Solubility of the compound in 60% PEG400/40% water at pH 3.5 by HPLC analysis. It is filed as physicochemical. An outline of the steps: as §2
Data set [27] in a line: Oral bioavailability in Wistar rat at 10 mg/kg by LC-MS/MS analysis. The data set is classed as ADME, organism-based. The settings on record: in vivo. The method, boiled down:
as §5

Data set [28] is described as follows: Tmax in Wistar rat at 10 mg/kg, po by LC-MS/MS analysis. The data set is classed as ADME, organism-based. Particulars: in vivo. The method, boiled down: as §5
Data set [29] is described as follows: Solubility of the compound in 60% PEG400/40% water at pH 5 by HPLC analysis. The data set is classed as physicochemical. An outline of the steps: as §2
The nature of data set [30]: AUC (0 to infinity) in Wistar rat at 2 mg/kg, iv by LC-MS/MS analysis. It is filed as ADME, organism-based. Also on record: dose 2 mg/kg, time infinity, route intravenous. The settings on record: in vivo. An outline of the steps:
as §4

Data set [31] in a line: Solubility of the compound in 10% DMSO/50% PEG400/40% water at pH 3.5 by HPLC analysis. It is filed as physicochemical. An outline of the steps:
as §2

Each structure is given as a SMILES string. The source made the active and inactive calls. The rule behind the calls is not given here.

A word on the solubility: it is the dissolved amount per volume that the medium holds. A higher solubility goes with much dissolved substance. As usually defined, the AUC(0-t) is exposure summed from dosing to a finite time, without extrapolation to infinity. A high value points to more exposure. For orientation: AUC(0-inf) means the area under the concentration-time curve extrapolated to infinity. A lower AUC(0-inf) goes with low exposure. As usually defined, the MRT is a mean duration of stay, worked out from the concentration-time curve. By Cmax is commonly meant the peak of the concentration-time curve. The bioavailability is dose-corrected exposure relative to a reference, in per cent. Low values mean poor availability, high ones good availability. The term Tmax denotes the time at which the peak concentration occurs.

As to `CCN(CC)CCCC(C)Nc1ccnc2cc(Cl)ccc12` (stereo unspecified) [CHLOROQUINE], the “fold change (FC)” value was found to be 4.2 with HeLa [1]; 1.7 in the data set on HeLa [2]; 3.1 in the data set with HeLa [3]; 1.9 in the data set with HeLa [4]; 4.2 in the data set with HeLa [6]. Further, the result in the data set with HeLa [5] and in the data set on HeLa [7] was inactive. Besides, the inhibition entry in the data set on HeLa [8] is “inactive”.
Turning to `Cl.N#C/C(=C\c1cccc2cnccc12)c1c[nH]c2ccccc12`, the solubility came out at 1220 µg/mL in data set [9]; 1300 µg/mL in data set [10]; 869 µg/mL in data set [12]; 3 µg/mL in data set [13]; 1170 µg/mL in data set [14]; 6 µg/mL in data set [15]. In addition, the solubility amounted to 7 µg/mL in data set [16]; 741 µg/mL in data set [21]; 1200 µg/mL in data set [24]; 1060 µg/mL in data set [26]; 940 µg/mL in [29]; 966 µg/mL in data set [31]. In addition, the AUC(0-t) in [11] is 1690 ng·h/mL; in [18], 820 ng·h/mL. The AUC(0-inf) in [17] was determined as 1770 ng·h/mL; in data set [30] it was 822 ng·h/mL. In addition, the results for the MRT in data set [19] and in data set [22] were 17.4 min and 113 min, respectively. The compound also came in with a Cmax in data set [20] of 1130 ng/mL. The half-life in data set [23] was 21.6 min; in data set [25], 96 min. For the same compound, the bioavailability in [27] is 43%. Besides, in data set [28], the Tmax worked out at 43.2 min.

(Values after ChEMBL document CHEMBL4270554, “Discovery of the cancer cell selective dual acting anti-cancer agent (Z)-2-(1H-indol-3-yl)-3-(isoquinolin-5-yl)acrylonitrile (A131)” (Eur J Med Chem, 2018).)
